This is an account of results in ChEMBL document CHEMBL4732088, “Identification and optimization of piperlongumine analogues as potential antioxidant and anti-inflammatory agents via activation of Nrf2” (Eur J Med Chem, 2021).

The test system of assay [1] is PC-12. As to the kind of experiment: Protection against H2O2-induced apoptosis in rat PC12 cells assessed as late apoptotic cells at 10 uM incubated for 24 hrs by annexin V FITC/propidium iodide staining based flow cytometry (reference value: 16.2 %). In kind it is functional.
For assay [2], the system named is PC-12. As to the kind of experiment: Protection against H2O2-induced oxidative damage in rat PC12 cells assessed as intracellular ROS level by measuring mean fluorescence intensity at 5 uM pretreated with compound followed by H2O2 stimulation by DCFH-DA staining based flow cytometry (reference value: 233032.55). The assay is classed as functional.
The next assay concerns BV-2. As to the kind of experiment: Antiinflammatory activity in mouse BV2 cells transfected with control siRNA assessed as reduction in LPS-induced NO production at 20 uM pretreated with compound followed by LPS stimulation for 18 hrs.
Assay [3] relates to PC-12. As to the kind of experiment: Protection against H2O2-induced apoptosis in rat PC12 cells assessed as early apoptotic cells at 10 uM incubated for 24 hrs by annexin V FITC/propidium iodide staining based flow cytometry (reference value: 3.9 %). In kind it is functional.
Assay [4] deals with PC-12. As to the kind of experiment: Protection against 6-OHDA-induced apoptosis in rat PC12 cells assessed as late apoptotic cells at 20 uM incubated for 24 hrs by annexin V FITC/propidium iodide staining based flow cytometry (reference value: 7.6 %). The assay is classed as functional. A general note: In flow cytometry, cells or beads pass a laser one at a time.
The subject of assay [5] is PC-12. Nature of the assay: Protection against H2O2-induced oxidative damage in rat PC12 cells assessed as intracellular ROS level by measuring mean fluorescence intensity at 20 uM pretreated with compound followed by H2O2 stimulation by DCFH-DA staining based flow cytometry (reference value: 233032.55). In kind it is functional.
Assay [6] deals with PC-12. Nature of the assay: Protection against 6-OHDA-induced mitochondrial dysfunction in rat PC12 cells assessed as change in mitochondrial membrane potential at 20 uM pretreated with compound followed by 6-OHDA addition by JC-1 staining based flow cytometry (reference value: 73.2 %). The assay is classed as functional. The gist of the method: (§1)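 Mitochondrial membrane potential in PC12 cells pretreated with compound (5, 10, 20 μM), then exposed to H₂O₂ (200 μM) or 6-OHDA (150 μM). JC-1 staining, red-to-green fluorescence shift read by flow cytometry. Mean ± SD, n = 3.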

For assay [7], the system named is PC-12. Nature of the assay: Neuroprotective activity against 6-OHDA-induced cell death in rat PC12 cells assessed as cell viability at 20 uM preincubated for 30 mins in presence of ZNPP […] and measured after 24 hrs by MTT assay. The note with it: time 24.5 hrs. The assay is classed as functional, cell-based.
The target of assay [8] is T1, Nuclear factor erythroid 2-related factor 2 (Rattus norvegicus) (UniProt O54968).
T1 sequence (whole entry): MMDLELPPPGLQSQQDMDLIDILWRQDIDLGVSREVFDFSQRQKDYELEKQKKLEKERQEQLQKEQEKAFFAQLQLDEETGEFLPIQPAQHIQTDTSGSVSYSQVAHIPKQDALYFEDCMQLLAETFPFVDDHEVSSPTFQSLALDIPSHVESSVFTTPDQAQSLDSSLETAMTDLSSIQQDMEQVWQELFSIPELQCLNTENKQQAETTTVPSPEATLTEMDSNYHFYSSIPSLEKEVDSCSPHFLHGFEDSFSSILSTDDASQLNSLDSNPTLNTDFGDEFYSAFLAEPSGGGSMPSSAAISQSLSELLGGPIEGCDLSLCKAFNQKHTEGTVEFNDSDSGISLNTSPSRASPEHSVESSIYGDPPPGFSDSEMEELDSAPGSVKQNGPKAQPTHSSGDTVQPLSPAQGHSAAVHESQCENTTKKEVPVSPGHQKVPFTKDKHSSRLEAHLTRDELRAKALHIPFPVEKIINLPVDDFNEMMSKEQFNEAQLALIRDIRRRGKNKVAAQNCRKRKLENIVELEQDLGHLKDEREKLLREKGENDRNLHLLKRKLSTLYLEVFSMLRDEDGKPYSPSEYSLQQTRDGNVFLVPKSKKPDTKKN
As to the kind of experiment: Activation of Nrf2 in rat PC12 cells assessed as increase in GCLM protein level after 24 hrs by Western blot analysis. The assay is classed as cell-based. The following applies: PC-12, filed as activator, dose 5-20 µM. The gist of the method: (§2)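 PC12 cells treated with compound for 24 h at rising concentrations; NQO1, HO-1, TrxR1, GCLM, GCLC protein detected by Western blot.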

The target in assay [9] is T1, Nuclear factor erythroid 2-related factor 2 (Rattus norvegicus). As to the kind of experiment: Activation of Nrf2 in rat PC12 cells assessed as increase in GCLC protein level after 24 hrs by Western blot analysis. In kind it is cell-based. The note with it: PC-12, filed as activator, dose 5-20 µM. The gist of the method: as §2
A general note: In western blotting, separated proteins are transferred to a membrane and probed.

In assay [10] the test system is PC-12. As to the kind of experiment: Protection against H2O2-induced apoptosis in rat PC12 cells assessed as late apoptotic cells at 5 uM incubated for 24 hrs by annexin V FITC/propidium iodide staining based flow cytometry (reference value: 16.2 %). The assay is classed as functional.
Assay [11] has as its system PC-12. Nature of the assay: Prevention of 6-OHDA-induced calcium overload in rat PC12 cells assessed as reduction in intracellular free calcium by measuring mean fluorescence intensity at 10 uM pretreated with compound followed by 6-OHDA addition measured after 24 hrs by Fluo-3AM based fluorescence assay (reference value: 6708.18%). In kind it is functional.
Assay [12] concerns PC-12. As to the kind of experiment: Protection against H2O2-induced apoptosis in rat PC12 cells assessed as viable cells at 20 uM incubated for 24 hrs by annexin V FITC/propidium iodide staining based flow cytometry (reference value: 79.3 %). The following applies: read-out: Activity. The assay is classed as functional.
Assay [13] relates to PC-12. Nature of the assay: Protection against H2O2-induced mitochondrial dysfunction in rat PC12 cells assessed as change in mitochondrial membrane potential at 5 uM pretreated with compound followed by H2O2 addition by JC-1 staining based flow cytometry (reference value: 78.7 %). In kind it is functional. The gist of the method: as §1
Assay [14] concerns PC-12. As to the kind of experiment: Protection against 6-OHDA-induced oxidative damage in rat PC12 cells assessed as intracellular ROS level by measuring mean fluorescence intensity at 20 uM pretreated with compound followed by 6-OHDA stimulation by DCFH-DA staining based flow cytometry (reference value: 26327.34). The assay is classed as functional.
In assay [15] the test system is PC-12. As to the kind of experiment: Neuroprotective activity against 6-OHDA-induced cell damage in rat PC12 cells assessed as cell viability at 20 uM after 24 hrs by MTT assay (reference value: 45.23 +/- 4.37 %). The note with it: read-out: Activity. In kind it is functional. On the technique in general: Formazan colour is commonly taken as a measure of viable cells.

In assay [16] the target is T1, Nuclear factor erythroid 2-related factor 2 (Rattus norvegicus). As to the kind of experiment: Activation of Nrf2 in rat PC12 cells assessed as increase in Nrf2 protein level at 20 uM after 3 hrs by Western blot analysis. In kind it is cell-based. The following applies: PC-12, filed as activator.
Assay [17] concerns PC-12. As to the kind of experiment: Neuroprotective activity against 6-OHDA-induced cell death in rat PC12 cells assessed as cell viability at 20 uM preincubated for 30 mins in presence of brusatol […] and measured after 24 hrs by MTT assay. In kind it is functional, cell-based. The following applies: time 24.5 hrs.
Assay [18] concerns PC-12. Nature of the assay: Protection against 6-OHDA-induced apoptosis in rat PC12 cells assessed as early apoptotic cells at 5 uM incubated for 24 hrs by annexin V FITC/propidium iodide staining based flow cytometry (reference value: 19.2 %). The assay is classed as functional.
The subject of assay [19] is PC-12. Nature of the assay: Protection against H2O2-induced oxidative damage in rat PC12 cells assessed as intracellular ROS level by measuring mean fluorescence intensity at 10 uM pretreated with compound followed by H2O2 stimulation by DCFH-DA staining based flow cytometry (reference value: 233032.55). The assay is classed as functional.
The test system of assay [20] is PC-12. Nature of the assay: Protection against H2O2-induced apoptosis in rat PC12 cells assessed as necrotic cells at 5 uM incubated for 24 hrs by annexin V FITC/propidium iodide staining based flow cytometry (reference value: 0.6 %). In kind it is functional.
In assay [21] the test system is PC-12. As to the kind of experiment: Protection against H2O2-induced apoptosis in rat PC12 cells assessed as early apoptotic cells at 5 uM incubated for 24 hrs by annexin V FITC/propidium iodide staining based flow cytometry (reference value: 3.9 %). The assay is classed as functional.

The source made the active and inactive calls. No cut-off for these calls is given here.

As to `CCN(C)C(=O)N1CCN(C(=O)/C=C/c2ccc(F)cc2)C1=O`, the Activity in the assay with PC-12 [1] was 5.3%; in the assay on PC-12 [3], 2.1%; in the assay with PC-12 [4], 5%; in the assay with PC-12 [6], 89.3%; in assay [8], “Dose-dependent effect”; in assay [9], “Dose-dependent effect”. The Activity in the assay on PC-12 [10] is 9.9%; with PC-12 [13], 86.7%; with PC-12 [18], 11.1%; in the assay on PC-12 [20] it was 0.9%; with PC-12 [21] it was 5.1%. For the same molecule, the Flu intensity in the assay with PC-12 [2] came to 205329.36; with PC-12 [5], 130822.7; in the assay with PC-12 [11], 4204.33; with PC-12 [14], 9730; with PC-12 [19], 146612.92. In addition, the result (in the assay on BV-2; in assay [16]) was Active. For the same molecule, the result in the assay on PC-12 [7] and in the assay with PC-12 [17] was inactive. Moreover, the figures for the viability at 20 µM in the assay with PC-12 [12] and with PC-12 [15] were 93.7% and 75.4%, respectively.
